Assay [1] concerns MDA-MB-231. In words: Growth inhibition of human MDA-MB-231 2LMP cells after 4 days by WST-8 based assay. The conditions noted are these: MDA-MB-231, 96 h. The format is functional, cell-based. Summed up: (§1)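 Cells grown with compound for 4 days, then cell growth read by WST-based assay; IC50 values. Both lines express high levels of Bcl-2, Bcl-xL and Mcl-1.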
The target in assay [2] is Apoptosis regulator Bcl-2 (Homo sapiens, UniProt P10415). Briefly: Inhibition of human Bcl-2 protein by ELISA. Summed up:
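ELISA competitive binding to Bcl-2 using a biotinylated Bim peptide as competitor; IC50 values.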

Assay [3] concerns the target Induced myeloid leukemia cell differentiation protein Mcl-1 (Homo sapiens, UniProt Q07820). In words: Inhibition of human Mcl-1 protein by fluorescence polarization assay. A digest of the protocol:
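Mcl-1 binding by fluorescence-polarization competition assay; Ki values.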

Assay [4] concerns PC-3. Briefly: Growth inhibition of human PC3 cells after 4 days by WST-8 based assay. The format is functional, cell-based. Particulars: PC-3, 96 h. Summed up: as §1
The subject of assay [5] is MDA-MB-231. Briefly: Induction of apoptosis in human MDA-MB-231 2LMP cells by annexin-5/propidium iodide assay. It is filed as functional, cell-based. A digest of the protocol:
(§2)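 Four-day exposure, then apoptosis measured by annexin-V/propidium iodide staining and flow cytometry.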

The test system of assay [6] is MDA-MB-231. Briefly: Induction of apoptosis in human MDA-MB-231 2LMP cells assessed as cell viability at 1 uM after 4 days by trypan blue exclusion assay. It is filed as functional. Particulars: MDA-MB-231, 96 h, read-out: Activity. A digest of the protocol:
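Cell death scored by trypan blue exclusion after 4 days of exposure at 0.3, 1 and 3 µM; percentage of dead cells reported with ± error.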

The subject of assay [7] is MDA-MB-231. Briefly: Induction of apoptosis in human MDA-MB-231 2LMP cells assessed as cell viability by trypan blue exclusion assay. The conditions noted are these: TDE = time-dependent effect. It is filed as functional, cell-based.
In assay [8] the test system is PC-3. Briefly: Induction of apoptosis in human PC3 cells assessed as cell viability by trypan blue exclusion assay. The conditions noted are these: TDE = time-dependent effect. It is filed as functional, cell-based.
Assay [9] has as its system PC-3. In words: Induction of apoptosis in human PC3 cells assessed as Cell viability after 4 days by trypan blue exclusion assay. The format is functional, cell-based.
The test system of assay [10] is PC-3. In words: Induction of apoptosis in human PC3 cells by annexin-5/propidium iodide assay. The format is functional, cell-based. A digest of the protocol: as §2

Molecules are shown by their SMILES. Active and inactive are the calls of the source. The calls are words filed in the database; no cut-off is given here.

Chain of Apoptosis regulator Bcl-2 (P10415 whole entry): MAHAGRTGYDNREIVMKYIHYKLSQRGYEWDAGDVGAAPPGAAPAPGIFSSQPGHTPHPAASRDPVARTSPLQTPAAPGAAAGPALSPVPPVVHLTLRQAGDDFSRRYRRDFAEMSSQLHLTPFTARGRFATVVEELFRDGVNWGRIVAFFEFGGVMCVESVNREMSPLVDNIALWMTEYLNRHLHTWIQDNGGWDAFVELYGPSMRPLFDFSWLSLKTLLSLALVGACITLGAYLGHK
Chain of Induced myeloid leukemia cell differentiation protein Mcl-1 (Q07820 whole entry): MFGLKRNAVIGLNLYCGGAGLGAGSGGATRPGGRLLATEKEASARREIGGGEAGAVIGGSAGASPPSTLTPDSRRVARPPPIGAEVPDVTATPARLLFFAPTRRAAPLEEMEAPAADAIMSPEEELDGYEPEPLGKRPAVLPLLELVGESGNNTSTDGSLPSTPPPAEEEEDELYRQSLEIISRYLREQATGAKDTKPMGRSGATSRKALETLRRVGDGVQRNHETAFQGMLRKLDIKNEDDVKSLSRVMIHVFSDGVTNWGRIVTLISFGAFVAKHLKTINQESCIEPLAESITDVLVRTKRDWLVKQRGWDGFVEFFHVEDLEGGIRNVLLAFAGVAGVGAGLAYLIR

Turning to `CC(C)c1cc(C(=O)c2ccc(Oc3ccccc3)cc2)c(O)c(O)c1O`, the IC50 came to 12900 nM with MDA-MB-231 [1], 3400 nM in assay [2], 3060 nM in assay [3] and 12400 nM with PC-3 [4]. This molecule also gave a Ki in [3] of 380 nM.

On to `O=C(c1ccc(Oc2ccccc2)cc1)c1cc(C(=O)c2nc3ccccc3s2)c(O)c(O)c1O`, for which the IC50 turned out to be 120 nM with MDA-MB-231 [1], 170 nM in assay [2], 310 nM in [3] and 260 nM in the assay with PC-3 [4]. Further, the outcome with MDA-MB-231 [5] and in the assay with PC-3 [10] was Active. Also, the viability at 1 µM in the assay with MDA-MB-231 [6] was 58%. Also, the Activity result in the assay on MDA-MB-231 [7] is “tde”; in the assay on PC-3 [8], “tde”; in the assay on PC-3 [9], “Dose-dependent effect”. The molecule also registered a Ki in assay [3] of 37 nM.

For the molecule `CC(C)C(=O)c1cc(C(=O)c2ccc(Oc3ccccc3)cc2)c(O)c(O)c1O`, the IC50 with MDA-MB-231 [1] turned out to be 4500 nM; in assay [2], 2600 nM; in [3], 2670 nM; with PC-3 [4], 5700 nM. For the same molecule, the inhibitory constant (Ki) in assay [3] worked out at 340 nM.

For the molecule `O=C(c1ccc(Oc2ccccc2)cc1)c1cc(C(=O)c2cccc3ccccc23)c(O)c(O)c1O`, the IC50 was determined as 290 nM in the assay on MDA-MB-231 [1], 290 nM in assay [2], 1200 nM in assay [3] and 550 nM in the assay with PC-3 [4]. In assay [3], this molecule came in with a Ki of 150 nM.

For the molecule `Cc1cc2c(C(C)C)c(O)c(O)c(C=O)c2c(O)c1-c1c(C)cc2c(C(C)C)c(O)c(O)c(C=O)c2c1O` [GOSSYPOL], the values for the IC50 in the assay with MDA-MB-231 [1] and with PC-3 [4] were 3700 nM and 2500 nM, respectively.

As for `CC(C)c1cc(C(=O)c2ccccc2)c(O)c(O)c1O`, the IC50 in the assay with MDA-MB-231 [1] stood at 30700 nM; in [2] it was 41600 nM; in [3] it was 36500 nM; in the assay on PC-3 [4] it was 39300 nM. The same molecule yielded a Ki in assay [3] of 4600 nM.

Values taken from ChEMBL document CHEMBL1141593, “Acylpyrogallols as inhibitors of antiapoptotic Bcl-2 proteins” (J Med Chem, 2008).
